Reference: ChEMBL document CHEMBL1155834, “Antimicrobial diterpenes from Trigonostemon chinensis” (2008)
≈ marks a conversion by molar mass, not a printed value.

Assays:
Assay type in all cases: functional
Helicobacter pylori [1] = test: Antibacterial activity against Helicobacter pylori SS1 after 96 hrs; conditions: SS1, 96 h
How it was run: (§1)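 Agar plates inoculated with H. pylori cells suspended in saline at 10^8 cfu/mL, incubated 37 °C for 96 h microaerobically (5% O2, 10% CO2, 85% N2) alongside blank and positive controls. Triplicate tests.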

Helicobacter pylori [2] = test: Antibacterial activity against metronidazole-resistant Helicobacter pylori ATCC 43504 after 96 hrs; conditions: ATCC 43504, 96 h; how it was run: as §1
Staphylococcus aureus = test: Antibacterial activity against Staphylococcus aureus ATCC 25923 after 18 hrs; conditions: ATCC 25923, 18 h
How it was run: (§2)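 Broth dilution in Mueller Hinton broth, compounds dissolved in DMSO. Cells incubated aerobically with compound at 37 °C for 18 h, with DMSO-only blank cultures. MIC is the lowest concentration giving complete inhibition of visible growth.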

[3] = test system: Staphylococcus epidermidis; test: Antibacterial activity against Staphylococcus epidermidis ATCC 12228 after 18 hrs; conditions: ATCC 12228, 18 h; how it was run: as §2
Micrococcus luteus = test: Antibacterial activity against Micrococcus luteus ATCC 9341 after 18 hrs; conditions: ATCC 9341, 18 h; how it was run: as §2
Escherichia coli = test: Antibacterial activity against Escherichia coli after 18 hrs; how it was run: as §2
Shigella flexneri = test: Antibacterial activity against Shigella flexneri after 18 hrs; how it was run: as §2
Pseudomonas aeruginosa = test: Antibacterial activity against Pseudomonas aeruginosa after 18 hrs; how it was run: as §2
Nannizzia gypsea = test: Antifungal activity against Microsporum gypseum after 48 hrs
How it was run: (§3)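 Fungi grown in Sabouraud dextrose broth with compound at 37 °C for 48 h. MIC is the lowest concentration completely inhibiting visible growth.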

Bacillus subtilis = test: Antibacterial activity against Bacillus subtilis CMCC 63501 after 18 hrs; how it was run: as §2
Candida albicans = test: Antifungal activity against Candida albicans after 48 hrs; how it was run: as §3

Row | SMILES | MIC (Helicobacter pylori [1]) | MIC (Helicobacter pylori [2]) | MIC (Staphylococcus aureus) | MIC [3] | MIC (Micrococcus luteus) | MIC (Escherichia coli) | MIC (Shigella flexneri) | MIC (Pseudomonas aeruginosa) | MIC (Nannizzia gypsea) | MIC (Bacillus subtilis) | MIC (Candida albicans)
1 | C=Cc1c(C)c(O)cc2c1CC[C@H](C(=C)C)[C@@]2(C)CCC(=O)OC | 25 µg/mL (≈ 76.1 µM) | 50 µg/mL (≈ 152 µM) | 12.5 µg/mL (≈ 38.1 µM) | 6.25 µg/mL (≈ 19 µM) | 6.25 µg/mL (≈ 19 µM) | > 50 µg/mL | > 50 µg/mL | > 50 µg/mL | 50 µg/mL (≈ 152 µM) | 3.12 µg/mL (≈ 9.5 µM) | > 50 µg/mL
2 | C=Cc1c(C)c(O)cc2c1CC[C@H](C(=C)C)[C@@]2(C)CCC(=O)O | 25 µg/mL (≈ 79.5 µM) | > 50 µg/mL | > 50 µg/mL | > 50 µg/mL | > 50 µg/mL | > 50 µg/mL | > 50 µg/mL | > 50 µg/mL | > 50 µg/mL | > 50 µg/mL | > 50 µg/mL
3 | C=CCc1ccc(O)c(-c2cc(CC=C)ccc2O)c1 [MAGNOLOL] |  |  | 12.5 µg/mL (≈ 46.9 µM) | 6.25 µg/mL (≈ 23.5 µM) | 6.25 µg/mL (≈ 23.5 µM) | > 50 µg/mL | > 50 µg/mL | > 50 µg/mL |  | 12.5 µg/mL (≈ 46.9 µM) | 
4 | Cc1ncc([N+](=O)[O-])n1CCO [METRONIDAZOLE] | 0.5 µg/mL (≈ 2.92 µM) | 128 µg/mL (≈ 748 µM) |  |  |  |  |  |  |  |  | 
5 | COC(=O)C1=CC[C@@]23CC[C@@H]([C@@](C)(/C=C/C=C(\C)C(=O)O)OC2=O)[C@@]3(OC(C)=O)CC1 [PSEUDOLARIC ACID B] |  |  |  |  |  |  |  |  | 12.5 µg/mL (≈ 28.9 µM) |  | 6.25 µg/mL (≈ 14.5 µM)
6 | C=CC1=C(C)C(=O)C=C2[C@@]1(O)CC[C@H](C(=C)C)[C@@]2(C)CCC(=O)OC [TRIGONOCHINENE A] | 25 µg/mL (≈ 72.6 µM) | 50 µg/mL (≈ 145 µM) | > 50 µg/mL | > 50 µg/mL | > 50 µg/mL | > 50 µg/mL | > 50 µg/mL | > 50 µg/mL | > 50 µg/mL | > 50 µg/mL | > 50 µg/mL
7 | C=CC1=C(C)C(=O)C=C2[C@]1(O)CC[C@H](C(=C)C)[C@@]2(C)CCC(=O)OC [TRIGONOCHINENE B] | 12.5 µg/mL (≈ 36.3 µM) | 25 µg/mL (≈ 72.6 µM) | > 50 µg/mL | > 50 µg/mL | > 50 µg/mL | > 50 µg/mL | > 50 µg/mL | > 50 µg/mL | > 50 µg/mL | > 50 µg/mL | > 50 µg/mL
8 | C=CC1=C(C)C(=O)C=C2[C@]1(OO)CC[C@H](C(=C)C)[C@@]2(C)CCC(=O)OC [TRIGONOCHINENE C] | 50 µg/mL (≈ 139 µM) | 50 µg/mL (≈ 139 µM) | 50 µg/mL (≈ 139 µM) | 25 µg/mL (≈ 69.4 µM) | 12.5 µg/mL (≈ 34.7 µM) | > 50 µg/mL | > 50 µg/mL | > 50 µg/mL | > 50 µg/mL | 12.5 µg/mL (≈ 34.7 µM) | > 50 µg/mL
9 | C=CC1=C(C)C(=O)C=C2[C@]13O[C@H]3C[C@H](C(=C)C)[C@@]2(C)CCC(=O)OC [TRIGONOCHINENE D] | 25 µg/mL (≈ 73 µM) | 50 µg/mL (≈ 146 µM) | > 50 µg/mL | > 50 µg/mL | > 50 µg/mL | > 50 µg/mL | > 50 µg/mL | > 50 µg/mL | > 50 µg/mL | > 50 µg/mL | > 50 µg/mL
10 | COc1cc2c(cc(OC)c3cc(C)c(O)cc32)c(C)c1O [TRIGONOCHINENE E] | 25 µg/mL (≈ 83.8 µM) | > 50 µg/mL | 6.25 µg/mL (≈ 20.9 µM) | 6.25 µg/mL (≈ 20.9 µM) | 12.5 µg/mL (≈ 41.9 µM) | > 50 µg/mL | > 50 µg/mL | > 50 µg/mL | 6.25 µg/mL (≈ 20.9 µM) | > 50 µg/mL | 12.5 µg/mL (≈ 41.9 µM)
